# Active and inactive are the calls of the source. The calls are words filed in the database; no cut-off is given here.
# Key:
# [1] = system: Jurkat; assay: Inhibition of TNF-alpha-induced necroptosis in FADD-deficient human Jurkat T cells after 24 hrs; format: functional, cell-based
# Procedure, shortened: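 FADD-deficient human Jurkat T cells at 5×10^5 cells/mL, 24 h at 37 °C, 5% CO2, with 10 ng/mL human TNF-α plus compound at eleven concentrations (0.030–100 μM), each in duplicate. DMSO stocks diluted in DMSO; final DMSO 0.5%. Viability by luminescent ATP assay (CellTiter-Glo), expressed as signal with TNF-α plus compound over signal with compound alone. EC50 from the dose series.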
# [2] = system: L929; assay: Inhibition of TNF-alpha-induced necroptosis in […] assessed as cell viability at 30 uM after 24 hrs by ATP-based assessement method; format: functional
# Procedure, shortened: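 L929 cells given 10 ng/mL human TNF-α for 24 h with compound at 30 μM. ATP-based viability, normalized to compound-only cells without stimulus (100%). N = 2, standard deviation.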
# [3] = system: L929; assay: Inhibition of zVAD-induced necroptosis in […] assessed as cell viability at 30 uM after 24 hrs by ATP-based assessement method; format: functional
# Procedure, shortened: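 L929 cells treated 24 h with 100 μM zVAD.fmk as the necroptotic stimulus, compound at 30 μM. ATP-based viability, normalized to compound-only cells without stimulus (100%). N = 2, standard deviation.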
# [4] = system: Jurkat; assay: Inhibition of TNF-alpha-induced necroptosis in FADD-deficient human Jurkat T cells assessed as cell viability at 30 uM after 24 hrs by ATP-based assessement method; format: functional
# Procedure, shortened: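 FADD-deficient Jurkat cells exposed 24 h to 10 ng/mL human TNF-α with compound at 30 μM. Viability by ATP-based luminescence, normalized to cells given compound without the necroptotic stimulus (set as 100%). N = 2, standard deviation.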
# [5] = system: Fibroblast; assay: Inhibition of TNFalpha and zVAD-induced necroptosis in SV40-transformed mouse adult lung fibroblasts assessed as cell viability at 30 uM after 24 hrs by ATP-based assessement method; format: functional
# Procedure, shortened: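 SV40-transformed mouse adult lung fibroblasts stimulated 24 h with 10 ng/mL human TNF-α plus 100 μM zVAD.fmk, compound at 30 μM. ATP-based viability, normalized to compound-treated cells without stimulus (100%). N = 2, standard deviation.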
Compound,EC50 [1] [µM],also measured
CC(C)c1nnsc1C(=O)NCc1c(F)cccc1Cl,0.58,–
O=C(NCc1c(F)cccc1F)c1snnc1C1CC1,1.5,–
CCOc1ccsc1C(=O)NCc1c(F)cccc1Cl,> 100,–
CCCc1nnsc1C(=O)NCc1c(F)cccc1Cl,4.1,–
O=C(NCc1c(F)cccc1C(F)(F)F)c1snnc1C1CC1,> 100,–
CCCCC(NC(=O)c1snnc1C1CC1)c1c(F)cccc1Cl (stereo not given),> 100,–
O=C(NCc1c(F)cccc1Cl)c1snnc1C1CC1,0.5,–
O=C(NC(c1ccccc1)c1c(F)cccc1Cl)c1snnc1C1CC1 (stereo not given),> 100,–
O=C(NC(=O)c1c(F)cccc1Cl)c1snnc1C1CC1,> 100,–
O=C(NCc1c(F)cccc1Cl)c1snnc1C1CCCCC1,6,–
Cc1ncsc1C(=O)NCc1c(F)cccc1Cl,20,–
Cc1nnsc1C(=O)N(C)Cc1c(F)cccc1Cl,11,–
C[C@@H](NC(=O)c1snnc1C1CC1)c1c(F)cccc1Cl,> 100,–
O=C(NCc1ccccc1F)c1snnc1C1CC1,1.5,–
O=C(NCc1c(F)cccc1Cl)c1snnc1C1CCC1,0.6,–
CC(C)(C)c1nnsc1C(=O)NCc1c(F)cccc1Cl,18,–
O=C(Nc1c(F)cccc1F)c1snnc1C1CC1,> 100,–
O=C(NCc1ncccc1F)c1snnc1C1CC1,9.6,–
Cc1nc(C)c(C(=O)NCc2c(F)cccc2Cl)s1,> 100,–

Compound,EC50 [1] [µM],also measured
O=C(NCc1c(Cl)cccc1Oc1ccccc1)c1snnc1C1CC1,> 100,–
Cc1nnccc1C(=O)NCc1c(F)cccc1Cl,> 100,–
Cc1ccsc1C(=O)NC(C)c1c(F)cccc1Cl (stereo not given),3.9,–
CC(NC(=O)c1snnc1C1CC1)c1c(F)cccc1Cl (stereo not given),0.4,–
CC(C)(NC(=O)c1snnc1C1CC1)c1c(F)cccc1Cl,> 100,–
O=C(NCc1c(F)ccc(Cl)c1F)c1snnc1C1CC1,0.18,–
Cc1cccc(Cl)c1CNC(=O)c1snnc1C1CC1,10,–
COc1ccc([C@H]2C3CCc4ccc(OC)cc4C3=NN2C(C)=O)cc1 (stereo not given in full),–,Activity [2]: Active; Activity [3]: inactive; Activity [4]: Active
Cc1csc(C(=O)NCc2c(F)cccc2Cl)c1Cl,3.9,–
Cc1c(Br)csc1C(=O)NCc1c(F)cccc1Cl,1.3,–
O=C(NCc1c(F)cccc1Cl)c1snnc1-c1ccccc1,> 100,–
O=C(NCc1c(Cl)cccc1Cl)c1snnc1C1CC1,6,–
Cc1ccccc1CNC(=O)c1snnc1C,27,–
O=C(NCc1c(F)cccc1Cl)c1snnc1C1CCCC1,1.9,–
Cc1nc(-c2ccc(Cl)cc2)sc1C(=O)NCc1c(F)cccc1Cl,> 100,–
C[C@H](NC(=O)c1snnc1C1CC1)c1c(F)cccc1Cl,0.28,Activity [2]: Active; Activity [3]: inactive; Activity [4]: Active; Activity [5]: Active
Cc1csc(C(=O)NCc2c(F)cccc2Cl)c1,3.7,–
Cc1nnsc1C(=O)NCc1c(F)cccc1F,3.5,–
Cc1c(C#N)csc1C(=O)NCc1c(F)cccc1Cl,1.2,–

Compound,EC50 [1] [µM],also measured
Fc1cccc(Cl)c1CNCc1snnc1C1CC1,> 100,–
O=C(NCc1c(F)ccc(F)c1Cl)c1snnc1C1CC1,0.52,–
O=C(NCc1cccc2ccccc12)c1snnc1C1CC1,> 100,–
Cc1ncoc1C(=O)NCc1c(F)cccc1Cl,> 100,–
COc1ccccc1CNC(=O)c1snnc1C,> 100,–
CN1C(=O)N[C@H](Cc2c[nH]c3c(Cl)cccc23)C1=O,–,Activity [2]: Active; Activity [3]: Active; Activity [4]: Active; Activity [5]: Active
O=C(NCc1ccccn1)c1snnc1C1CC1,40,–
Cc1ccsc1C(=O)NCc1c(F)cccc1Cl,7,–
O=C(NCCc1c(F)cccc1Cl)c1snnc1C1CC1,27,–
Cc1ccc(C(=O)NCc2c(F)cccc2Cl)s1,3.9,–
CN(Cc1c(F)cccc1Cl)C(=O)c1snnc1C1CC1,16,–
O=C(NCc1c(F)cccc1Cl)c1cccs1,9.4,–
O=C(NCc1c(F)cccc1Cl)c1sccc1Cl,9.6,–
Cc1nnsc1C(=O)NCc1c(F)cccc1Cl,1,–
Cc1c(S(=O)(=O)c2ccc(Cl)cc2)csc1C(=O)NCc1c(F)cccc1Cl,> 100,–
N#Cc1cccc(Cl)c1CNC(=O)c1snnc1C1CC1,> 100,–
Cc1ccoc1C(=O)NCc1c(F)cccc1Cl,13,–
O=C(NCc1c(F)cccc1Cl)c1sccc1C1CC1,5.1,–

# From ChEMBL document CHEMBL1140581, “Structure-activity relationship study of [1,2,3]thiadiazole necroptosis inhibitors” (Bioorg Med Chem Lett, 2007)
